Source: ChEMBL document CHEMBL2396513, “Falcipain-2 inhibition by suramin and suramin analogues” (Bioorg Med Chem, 2013)
Activity calls are given as the source filed them. No cut-off for these calls is given here.

test system: Plasmodium falciparum; assay: Inhibition of Plasmodium falciparum falcipain-2 hemoglobinase activity at 200 nM after 90 mins by Coomassie Blue R-250 staining-based densitometric analysis
How it was run: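 Human hemoglobin 0.1 mg/ml digested by 20 nM recombinant falcipain-2 in 100 mM sodium acetate, 10 mM DTT, 10% glycerol, pH 5.5, with or without compound, 37 °C for 90 min. Quenched with denaturing SDS sample buffer, products run on 15% SDS-PAGE, Coomassie-stained, and remaining hemoglobin quantified by densitometry.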

| inhibition | SMILES |
| --- | --- |
| Active | CC1=CCC(C(=O)/N=C2\CC=C(S(=O)(=O)O)c3cc(S(=O)(=O)O)cc(S(=O)(=O)O)c32)=C/C1=N/C(=O)C1=CC=C/C(=N\C(=O)/N=C2\C=CC=C(C(=O)/N=C3/CC(C(=O)/N=C4\CC=C(S(=O)(=O)O)c5cc(S(=O)(=O)O)cc(S(=O)(=O)O)c54)=CC=C3C)C2)C1 |

test system: Plasmodium falciparum; assay: Binding affinity to Plasmodium falciparum falcipain-2 at 1:1 compound to protein molar ratio by isothermal titration assay
How it was run: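 Recombinant mature falcipain-2 domain (241 aa, E. coli-expressed, Ni-column purified, refolded), 5 µM in 100 mM sodium acetate pH 5.5, 5% glycerol, 10 mM DTT; suramin added stepwise from stock in same buffer. Intrinsic tryptophan fluorescence read at ex 295/em 340 nm; maximum dilution 10%, with fluorescence and protein concentration corrected. Stoichiometry taken from inflection of first-derivative titration curve.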

| Activity | SMILES |
| --- | --- |
| Active | CC1=CCC(C(=O)/N=C2\CC=C(S(=O)(=O)O)c3cc(S(=O)(=O)O)cc(S(=O)(=O)O)c32)=C/C1=N/C(=O)C1=CC=C/C(=N\C(=O)/N=C2\C=CC=C(C(=O)/N=C3/CC(C(=O)/N=C4\CC=C(S(=O)(=O)O)c5cc(S(=O)(=O)O)cc(S(=O)(=O)O)c54)=CC=C3C)C2)C1 |

test system: not listed separately; assay: Inhibition of Plasmodium falciparum falcipain-2 peptidolytic activity using Z-Phe-Arg-AMC as substrate measured over 30 mins by spectrofluorimetric analysis
How it was run: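 Recombinant falcipain-2 at 20 nM in 100 mM sodium acetate, 10 mM DTT, 10% glycerol, pH 5.5, with 50 µM Z-Phe-Arg-AMC and varying inhibitor concentrations. AMC release followed continuously (ex 355/em 460 nm) over 30 min at 23 ± 2 °C. IC50 from percent activity versus inhibitor concentration fitted to four-parameter logistic; at least three independent experiments.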

| SMILES | IC50 [µM] |
| --- | --- |
| O=C(Nc1cccc(C(=O)Nc2ccc(S(=O)(=O)O)cc2S(=O)(=O)O)c1)Nc1cccc(C(=O)Nc2ccc(S(=O)(=O)O)cc2S(=O)(=O)O)c1 | 0.098 |
| CC1=CCC(C(=O)/N=C2\CC=C(S(=O)(=O)O)c3cc(S(=O)(=O)O)cc(S(=O)(=O)O)c32)=C/C1=N/C(=O)C1=CC=C/C(=N\C(=O)/N=C2\C=CC=C(C(=O)/N=C3/CC(C(=O)/N=C4\CC=C(S(=O)(=O)O)c5cc(S(=O)(=O)O)cc(S(=O)(=O)O)c54)=CC=C3C)C2)C1 | 0.095 |
| COCc1ccc(C(=O)Nc2ccc(S(=O)(=O)O)c3cc(S(=O)(=O)O)cc(S(=O)(=O)O)c23)cc1NC(=O)c1cccc(NC(=O)Nc2cccc(C(=O)Nc3cc(C(=O)Nc4ccc(S(=O)(=O)O)c5cc(S(=O)(=O)O)cc(S(=O)(=O)O)c45)ccc3COC)c2)c1 | 0.06 |
| O=C(Nc1cccc(C(=O)Nc2cc(C(=O)Nc3ccc(S(=O)(=O)O)c4cc(S(=O)(=O)O)cc(S(=O)(=O)O)c34)ccc2-c2ccccc2)c1)Nc1cccc(C(=O)Nc2cc(C(=O)Nc3ccc(S(=O)(=O)O)c4cc(S(=O)(=O)O)cc(S(=O)(=O)O)c34)ccc2-c2ccccc2)c1 | 0.062 |
| CC(C)c1ccc(C(=O)Nc2ccc(S(=O)(=O)O)c3cc(S(=O)(=O)O)cc(S(=O)(=O)O)c23)cc1NC(=O)c1cccc(NC(=O)Nc2cccc(C(=O)Nc3cc(C(=O)Nc4ccc(S(=O)(=O)O)c5cc(S(=O)(=O)O)cc(S(=O)(=O)O)c45)ccc3C(C)C)c2)c1 | 0.111 |

More lines, now with the values ahead:

| IC50 [µM] | SMILES |
| --- | --- |
| 0.08 | CCc1ccc(C(=O)Nc2ccc(S(=O)(=O)O)c3cc(S(=O)(=O)O)cc(S(=O)(=O)O)c23)cc1NC(=O)c1cccc(NC(=O)Nc2cccc(C(=O)Nc3cc(C(=O)Nc4ccc(S(=O)(=O)O)c5cc(S(=O)(=O)O)cc(S(=O)(=O)O)c45)ccc3CC)c2)c1 |
| 0.167 | O=C(Nc1cccc(C(=O)Nc2ccc(S(=O)(=O)O)c3cc(S(=O)(=O)O)cc(S(=O)(=O)O)c23)c1)Nc1cccc(C(=O)Nc2ccc(S(=O)(=O)O)c3cc(S(=O)(=O)O)cc(S(=O)(=O)O)c23)c1 |
| 0.067 | COc1ccc(C(=O)Nc2ccc(S(=O)(=O)O)c3cc(S(=O)(=O)O)cc(S(=O)(=O)O)c23)cc1NC(=O)c1cccc(NC(=O)Nc2cccc(C(=O)Nc3cc(C(=O)Nc4ccc(S(=O)(=O)O)c5cc(S(=O)(=O)O)cc(S(=O)(=O)O)c45)ccc3OC)c2)c1 |
| 0.036 | O=C(Nc1cccc(C(=O)Nc2cccc(C(=O)Nc3ccc(S(=O)(=O)O)c4cc(S(=O)(=O)O)cc(S(=O)(=O)O)c34)c2)c1)Nc1cccc(C(=O)Nc2cccc(C(=O)Nc3ccc(S(=O)(=O)O)c4cc(S(=O)(=O)O)cc(S(=O)(=O)O)c34)c2)c1 |
| 0.078 | O=C(Nc1cccc(C(=O)Nc2cc(C(=O)Nc3ccc(S(=O)(=O)O)c4cc(S(=O)(=O)O)cc(S(=O)(=O)O)c34)ccc2Cl)c1)Nc1cccc(C(=O)Nc2cc(C(=O)Nc3ccc(S(=O)(=O)O)c4cc(S(=O)(=O)O)cc(S(=O)(=O)O)c34)ccc2Cl)c1 |
| 0.042 | O=C(Nc1cccc(C(=O)Nc2cc(C(=O)Nc3ccc(S(=O)(=O)O)c4cc(S(=O)(=O)O)cc(S(=O)(=O)O)c34)ccc2F)c1)Nc1cccc(C(=O)Nc2cc(C(=O)Nc3ccc(S(=O)(=O)O)c4cc(S(=O)(=O)O)cc(S(=O)(=O)O)c34)ccc2F)c1 |
